The text below walks through data of PubChem BioAssay.

Activity calls are given as the source filed them.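 Rule for the calls, unless noted: active = visually confirmed hit in the image check and inhibition above 20%; inconclusive = visually confirmed hit but inhibition not above 20%; inactive = no visual hit in the image check.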

Assay [1] can be described thus: inhibitors of TNFa-induced NFkB p65 translocation, primary screen, imaging, HUVEC, MLSMR starter and 10KST1 sets (AID 438;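 active = inhibition above 20% together with a positive visual image hit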;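 note: compound added about 3h40 before a 20 min TNFalpha stimulation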;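 for inhibition: signal is the nuclear over cytoplasmic p65 intensity ratio per well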). The conditions noted are these: HUVEC TNFa-induced p65 nuclear translocation; cell count: measured here: nuclei count (cytotoxicity indicator), at 2.08 µM; inhibition: at 2 µM, stronger effect = higher value, 0% TNFa-plus-vehicle, 100% no-TNFa wells.
Assay [2] in a line: inhibitors of E-selectin induction by TNFa, primary screen, imaging, HUVEC, immunofluorescence, MLSMR starter and 10KST1 sets (AID 487).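 For inhibition: signal is fraction of cell area covered by stained E-selectin grains.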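 For nuclei count: 100% = median nuclei count of all wells on the same plate.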 The conditions noted are these: HUVEC TNFalpha-induced E-selectin immunofluorescence imaging, at 2 µM; inhibition: stronger effect = higher value; nuclei count: measured here: cell number, toxicity.
Assay [3] in a line: DUSP6 inhibitors restoring Erk phosphorylation by chemical complementation, primary imaging in DUSP6-transfected HeLa (AID 609;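 active = compounds giving at least 50% inhibition in the cell-based MKP-3 phosphatase rescue imaging test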;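 for inhibition: phospho-Erk level distribution per well compared with pooled transfected vehicle control wells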). The conditions noted are these: HeLa MKP-3 transfected, phospho-Erk imaging KS statistic, at 10 µM, cells stimulated with TPA for 15 min.
Assay [4] has as its target Dual specificity protein phosphatase 6 (Homo sapiens) (UniProt Q16828). Described as above. The conditions noted are these: HeLa MKP-3 transfected, phospho-Erk imaging KS statistic; at 10 µM; stronger effect = higher value; cells stimulated with TPA for 15 min.
Assay [5] concerns the target Voltage-gated potassium channel subunit beta-2 (Rattus norvegicus) (UniProt P62483). Briefly: KvBeta enzyme negative modulators, primary screen, biochemical, NADPH fluorescence (AID 622;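 active = fluorescence slope higher than the sample average by over 3 SD, cut at about -0.22 in these data, passing the limit was not always enough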;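 note: slope of raw intensity against log time taken from 70 to 1610 s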). The conditions noted are these: recombinant KvBeta, 4-cyanobenzaldehyde reduction, at 10 µM, stronger effect = higher value.
Assay [6] shares this target. In words: KvBeta positive modulators, primary screen, biochemical, NADPH fluorescence (AID 623;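 active = NADPH fluorescence slope more negative than the mean of all samples by about 3 SD, 99.7% confidence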;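 note: fluorescence intensity change per second fitted from 20 to 320 s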). Conditions: Recombinant KvBeta, NADPH fluorescence decrease slope, 10 min; at 10 µM; stronger effect = lower value.
Assay [7] addresses Muscarinic acetylcholine receptor M4 (Homo sapiens) (UniProt P08173). Briefly: compounds altering M4/GIRK thallium flux, either direction, primary screen, M4 allosteric agonist project, cell-based, HEK293 M4/GIRK, BTC-AM (AID 625;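 active = fluorescence slope after compound addition differing from the mean of all tested samples at 99.7% confidence, mostly higher but some lower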;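 note: thallium influx through GIRK channels coupled to M4 in HEK293 cells with BTC-AM dye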). Conditions: at 10 µM, actives lie on both sides. In short, it runs like this: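 Material: HEK293 cells with M4 receptor and GIRK channels; Times: cells overnight at 37 °C, BTC-AM loading 1 h, reads 2 min total; Technique: kinetic BTC-AM fluorescence sampled at 1 Hz, 10 s pre-addition baseline; Read-out basis: slope over 15–24 s of trace normalized to starting intensity; Controls: carbachol positive, DMSO negative.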

Assay [8] can be described thus: inhibitors of larval lipid processing in zebrafish, primary screen, whole organism, PED6 fluorescence, gall bladder and intestine (AID 686;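 active = a full or partial loss of lipid-probe fluorescence in the fish gall bladder, intestine or both, judged by eye; inactive = no fluorescence loss, or compound toxic to the fish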;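 note: larvae 5 to 7 days old with five fish per well; signal comes from phospholipase A2 cleavage of quenched PED6 carried via bile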). Conditions: Zebrafish larvae PED6 lipid processing, fluorescence scoring; screened at 20 µM (by protocol). Summed up: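 Incubation: overnight exposure of larvae to compound plus PED6 / Test system: live zebrafish larvae aged 5-7 days, whole organism / Amount: 5 larvae per well / Read-out basis: visual per-well fluorescence inhibition score / Signal: visual fluorescence microscopy scoring of gall bladder, gut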

Assay [9] can be described thus: inhibitors of Chlamydomonas gravitaxis, primary screen, whole organism, Chlamydomonas reinhardtii, WT vs cilia-less mutant, absorbance, 96-well (AID 463189;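 active = inhibition at or above 50% relative to wild type and mutant plate controls; inactive = inhibition below 50%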;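 note: 0% = wild type cc124 cells in DMSO and 100% = ciliumless bld1 mutant cells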). Conditions: OD600 absorbance, 2 days, at 10 µM, stronger effect = higher value.
Where [10] appears, read: measured here: cell density z-score.
[11] abbreviates: measured here: nuclear c-Myc green intensity z-score.
Setting [12] is: measured here: nuclear pErk red intensity z-score, stronger effect = higher value.

Muscarinic acetylcholine receptor M4 (Homo sapiens), sequence (P08173 whole entry, looked up): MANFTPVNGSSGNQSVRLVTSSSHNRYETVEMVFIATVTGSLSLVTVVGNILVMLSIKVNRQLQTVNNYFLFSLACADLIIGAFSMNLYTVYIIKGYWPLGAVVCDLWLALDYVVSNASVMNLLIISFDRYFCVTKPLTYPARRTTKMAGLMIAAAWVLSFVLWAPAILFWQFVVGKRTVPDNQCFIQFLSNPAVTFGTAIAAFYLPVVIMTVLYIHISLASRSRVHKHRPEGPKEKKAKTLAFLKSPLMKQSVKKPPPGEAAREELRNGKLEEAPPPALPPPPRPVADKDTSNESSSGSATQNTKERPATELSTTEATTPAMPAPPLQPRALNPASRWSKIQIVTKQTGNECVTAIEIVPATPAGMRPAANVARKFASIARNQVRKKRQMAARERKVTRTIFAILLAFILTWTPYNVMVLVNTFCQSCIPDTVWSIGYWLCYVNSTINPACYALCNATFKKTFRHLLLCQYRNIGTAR
Dual specificity protein phosphatase 6 (Homo sapiens), sequence (Q16828 whole entry, looked up): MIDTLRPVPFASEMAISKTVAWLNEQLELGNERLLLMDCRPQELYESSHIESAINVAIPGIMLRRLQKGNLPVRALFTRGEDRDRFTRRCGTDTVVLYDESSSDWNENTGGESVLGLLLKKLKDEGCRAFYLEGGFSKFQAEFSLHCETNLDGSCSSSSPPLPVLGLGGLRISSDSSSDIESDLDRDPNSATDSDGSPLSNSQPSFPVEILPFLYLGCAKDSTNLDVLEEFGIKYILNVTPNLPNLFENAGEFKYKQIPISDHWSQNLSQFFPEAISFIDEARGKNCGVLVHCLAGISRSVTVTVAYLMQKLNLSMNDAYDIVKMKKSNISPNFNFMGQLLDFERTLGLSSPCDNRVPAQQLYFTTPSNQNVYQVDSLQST
Voltage-gated potassium channel subunit beta-2 (Rattus norvegicus), sequence (P62483 whole entry, looked up): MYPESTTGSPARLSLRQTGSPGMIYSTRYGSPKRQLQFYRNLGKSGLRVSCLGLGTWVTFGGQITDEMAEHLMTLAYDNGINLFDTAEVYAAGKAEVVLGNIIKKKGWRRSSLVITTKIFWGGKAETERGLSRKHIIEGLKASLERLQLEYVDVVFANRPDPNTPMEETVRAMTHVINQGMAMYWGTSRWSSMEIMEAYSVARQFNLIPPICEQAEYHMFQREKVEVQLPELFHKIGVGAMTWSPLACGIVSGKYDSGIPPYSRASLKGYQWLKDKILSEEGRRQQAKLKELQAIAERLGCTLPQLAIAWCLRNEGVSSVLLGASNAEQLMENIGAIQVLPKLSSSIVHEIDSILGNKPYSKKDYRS

On to `CCC(=O)Nc1ccc(-c2nnc(-c3ccccc3)o2)cc1`, for which the cell count in [1] worked out at 647. Also, the inhibition (in general, the drop in the measured response relative to a control, in per cent) in assay [1] was 1.6% (inactive); in assay [2], 18.6% (inactive); in [4] it was 1.63% (inactive); in [9] it was 30.3% (inactive). The compound further came in with a nuclei count in [2] of 89.6%. Also, the z-score in [3] (setting [10]) is 1.36; in assay [3] (setting [11]), -0.514; in [3] (setting [12]) it was 1.06. Further, the fluorescence slope is -0.444 (inactive) in [5] and 0.00653 (inactive) in [7]. In addition, the NADPH fluorescence slope in assay [6] is -8.1e-05 (inactive). Also, the result in assay [8] was inactive.
For `COc1cc(C(=O)Nc2ccc(O)cc2C(=O)O)ccc1OC(C)=O`, the cell count in assay [1] was 645. Further, the inhibition in [1] was 3.6% (inactive); in [2] it was 31.5% (inactive); in assay [4], 5.35% (inactive); in [9], 13.9% (inactive). The nuclei count in [2] amounted to 95.3%. For the same compound, the z-score in assay [3] (setting [10]) was -0.0173; in assay [3] (setting [11]), 0.715; in assay [3] (setting [12]), -0.436. For the same compound, the fluorescence slope is -0.547 (inactive) in [5] and 0.00561 (inactive) in assay [7]. In [6], the NADPH fluorescence slope was -6.2e-05 (inactive). Moreover, the compound was classed as inactive in [8].
As for `COC(=O)c1sc(NC(=O)c2oc3ccccc3c2C)nc1C`, in assay [1], the cell count was found to be 594. For the same compound, the inhibition was -0.2% (inactive) in [1], -146% (inactive) in [2], 25.8% (inactive) in assay [4] and -10.3% (inactive) in assay [9]. The compound also yielded a nuclei count in [2] of 150%. Besides, the z-score in assay [3] (setting [10]) was 0.222; in assay [3] (setting [11]) it was -0.561; in assay [3] (setting [12]) it was -0.214. For the same compound, the fluorescence slope was -0.269 (inactive) in assay [5] and 0.00832 (inactive) in assay [7]. The NADPH fluorescence slope in [6] was -4e-05 (inactive). Further, the call in [8] was inactive.
In the case of `CCOC(=O)c1c(C)n(C)c2ccc(OC)c(NC(=O)CN3CCC4(CC3)OCCO4)c12`, the cell count in assay [1] was found to be 690. Further, the inhibition in assay [1] was -4.9% (inactive); in [2], -157% (inactive); in assay [4], -10.1% (inactive); in assay [9], -0.554% (inactive). Also, the nuclei count in [2] worked out at 178%. Moreover, the z-score worked out at 0.288 in assay [3] (setting [10]), 0.471 in assay [3] (setting [11]) and 0.00411 in assay [3] (setting [12]). In addition, the values for the fluorescence slope in assay [5] and in [7] were -0.44 (inactive) and 0.00438 (inactive), respectively. Also, in assay [6], the NADPH fluorescence slope was -4.5e-05 (inactive). In assay [8], the outcome was inactive.
Take `CCCSc1nnc(NC(=O)Nc2ccc(F)cc2)s1`: the cell count in [1] turned out to be 660. The inhibition in assay [1] is -13.9% (inactive); in [2] it was -24% (inactive); in [4], 20.2% (inactive); in assay [9], 6.75% (inactive). In assay [2], this compound returned a nuclei count of 182%. Besides, the z-score is 0.28 in assay [3] (setting [10]), -1.17 in [3] (setting [11]) and -0.511 in [3] (setting [12]). Further, the fluorescence slope is -0.488 (inactive) in assay [5] and 0.00807 (inactive) in assay [7]. Besides, in assay [6], the NADPH fluorescence slope is -6.8e-05 (inactive). For the same compound, the compound was called inactive in assay [8].
With `COc1cccc(-c2nc(N3CCCCC3C)c3ccccc3n2)c1O` (configuration not stated), the cell count in [1] was 676. For the same compound, the inhibition in [1] is 1% (inactive); in assay [2], 32.7% (inactive); in [4], -5.62% (inactive); in assay [9] it was 9.9% (inactive). In assay [2], the nuclei count came out at 154%. The z-score in [3] (setting [10]) was -0.111; in [3] (setting [11]) it was 1.23; in [3] (setting [12]), 0.615. Besides, the fluorescence slope was -0.465 (inactive) in [5] and 0.0038 (inactive) in assay [7]. In assay [6], the NADPH fluorescence slope is -7.5e-05 (inactive). Besides, in assay [8], the outcome was “inactive; toxic”.
Regarding `O=C(O)C1CC(=O)N(Cc2cccs2)C1` (configuration not stated), the cell count in assay [1] came to 557. Besides, the inhibition in [1] is -4.7% (inactive); in assay [2] it was -73.2% (inactive); in [4] it was 17.8% (inactive); in [9] it was -9.05% (inactive). Further, the nuclei count in assay [2] was found to be 165%. Also, the z-score in [3] (setting [10]) was 0.677; in [3] (setting [11]), 0.857; in assay [3] (setting [12]) it was -1.54. Also, the figures for the fluorescence slope in assay [5] and in assay [7] were -0.404 (inactive) and 0.00636 (inactive), respectively. In addition, in assay [6], the NADPH fluorescence slope was -3e-05 (inactive). Also, the compound was classed as inactive in assay [8].
`COc1cccc(C=NCCNC(=O)c2nonc2N)c1O`: in assay [1], the cell count worked out at 517. Further, the inhibition in assay [1] is -4% (inactive); in assay [2], 62.5% (inactive); in assay [4], 7.93% (inactive); in [9] it was -4.89% (inactive). Further, in [2], the nuclei count was 169%. For the same compound, the z-score is -0.652 in assay [3] (setting [10]), 2.61 in [3] (setting [11]) and -0.971 in [3] (setting [12]). Besides, the fluorescence slope is -0.413 (inactive) in assay [5] and 0.00584 (inactive) in [7]. Further, the NADPH fluorescence slope in assay [6] was -3.4e-05 (inactive). Further, the result in assay [8] was inactive.
As for `COc1ccc(C(O)C(CN2CCOCC2)c2ccccc2)cc1` (configuration not stated), the cell count in [1] is 393. The inhibition was -2.8% (inactive) in assay [1], -22.6% (inactive) in assay [2], -2.59% (inactive) in [4] and -3.86% (inactive) in assay [9]. The same compound returned a nuclei count in assay [2] of 144%. Further, the z-score was -0.497 in [3] (setting [10]), -1.2 in [3] (setting [11]) and 2.05 in assay [3] (setting [12]). For the same compound, the fluorescence slope in assay [5] was -0.44 (inactive); in assay [7], 0.00559 (inactive). In addition, in assay [6], the NADPH fluorescence slope was -0.00013 (inactive). Also, in assay [8], the outcome was inactive.
